From PubChem
PKA-R1A act = activators of PKA-R1A holoenzyme, primary screen, biochemical, fluorescence polarization, Cy5-IP20, bovine R1A, mouse PKAc; cAMP-dependent protein kinase type I-alpha regulatory subunit (Bos taurus) + …; PKA-R1A dissociation; scaled: DMSO 0%, 113 µM cGMP 100%; activation, % at 11.4 µM; 0.083% of 340,000 active; AID 504707, 2011;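 active = percent activation above the mean of all tested compounds plus 3 SD, cut at about 19% in these data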;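 note: higher means more PKAc released from R1A so a rise in polarization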
PKA-R2B activ = activators of PKA-R2B holoenzyme, primary screen, biochemical, fluorescence polarization, Cy5-IP20, human; cAMP-dependent protein kinase catalytic subunit beta (Homo sapiens) + cAMP-dependent …; PKA-R2B holoenzyme dissociation; R2B truncated from residue 108, S112A mutant; 0% DMSO only, 100% 113 µM cGMP; activation, % at 11.4 µM; 0.079% of 340,000 active; AID 504700, 2011;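 active = activation above a cutoff set at the mean over all compounds plus 3 SD, cut at about 18% in these data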;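 note: higher means more holoenzyme dissociation and a rise in polarization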
Target sequence (P31323 whole entry, looked up, other chains not shown, the tested form may be a part): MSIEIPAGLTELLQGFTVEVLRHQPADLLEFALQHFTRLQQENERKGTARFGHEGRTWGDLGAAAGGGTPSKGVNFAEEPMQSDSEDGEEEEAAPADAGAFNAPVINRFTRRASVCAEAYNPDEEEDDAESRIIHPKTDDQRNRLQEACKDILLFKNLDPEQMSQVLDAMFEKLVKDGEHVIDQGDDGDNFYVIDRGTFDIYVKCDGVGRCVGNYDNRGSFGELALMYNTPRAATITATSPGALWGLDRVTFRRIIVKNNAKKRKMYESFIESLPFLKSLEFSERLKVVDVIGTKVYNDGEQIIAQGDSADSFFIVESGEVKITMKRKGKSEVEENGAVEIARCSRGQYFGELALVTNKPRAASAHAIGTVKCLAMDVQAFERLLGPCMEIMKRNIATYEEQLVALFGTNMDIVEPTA
Cardio protect = cardioprotection against H2O2-induced cell death, primary screen, uHTS, H9c2 cells, ATPLite luminescence. AID 588492, 2011. H9c2 cardiomyocytes, H2O2 injury protection, 2 h. protection from H2O2 cell death, % at 20 µM. 0.63% of 360,000 active;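 active = compounds giving at least 50% protection of heart cells from peroxide-induced death in the single-dose screen, raw or plate-pattern-corrected value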
Rin1 Abl inh = inhibitors of Rin1-Abl protein binding, primary screen, biochemical, TR-FRET. Tyrosine-protein kinase ABL1 (Homo sapiens) + Ras and Rab interactor 1 (Homo sapiens), …. inhibition, % at 7.35 µM. 0.4% of 360,000 active; in the data active = inhibition above about 5%, passing the limit was not always enough
TbMetRS inhib = T. brucei MetRS inhibitors, primary screen, biochemical, luminescence; methionyl-tRNA synthetase (Trypanosoma brucei brucei); purified T. brucei MetRS, ATP depletion, Kinase-Glo luminescence; inhibition, % at 11.9 µM; 0.4% of 360,000 active;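 active = inhibition above a per-plate cutoff of the control wells' mean inhibition plus 3 SD, cut at about 5.5% in these data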
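Assay system: T. brucei methionyl-tRNA synthetase, purified | Medium: HEPES buffer with MgCl2, KCl, DTT, spermine, BSA, pyrophosphatase | Compound: 11.9 µM single point | Incubation: 15 min enzyme-compound preincubation, 2 h reaction, 10 min detection, 25 °C | Measured by: Kinase-Glo luciferase luminescence reporting remaining unconsumed ATP | Measure: % inhibition normalized to control-well medians | Replication: Singlicate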
Tb MetRS conf = T. brucei MetRS inhibitors, confirmation, biochemical, luminescence. inhibition, % at 11.9 µM. 93% of 1,400 active. T. brucei MetRS enzyme, luminescence (ATP depletion). shares compounds with TbMetRS inhib; in the data active = inhibition above about 7%
Jurkat cytotox = Jurkat T cell cytotoxicity, cytotoxicity control for T. brucei MetRS inhibitor project, luminescence, high throughput. Jurkat cells viability, ATP luminescence. shares compounds with TbMetRS inhib. 12% of 1,400 active. inhibition, % at 8.3 µM; in the data active = inhibition above about 15%
TbMetRS FP orth = T. brucei MetRS inhibitors, orthogonal assay for T. brucei MetRS inhibitor project, biochemical, fluorescence polarization; shares compounds with TbMetRS inhib; 44% of 1,400 active; purified T. brucei MetRS; AID 651607, 2012; inhibition, % at 11.9 µM; in the data active = inhibition above about 17%
Of the large screens only hits and unclear results are named; the others gave an inactive call (follow-up assays come after a bar, where shown). Most compounds without a hit are left out; they make up all but 1.5% or so of the library.

O=C(O)c1cc(-n2[nH]c(=O)c3ccccc3c2=O)ccc1Cl	none
C=CCn1c(Cc2nc3ccc(Cl)cc3[nH]2)n[nH]c1=S	TbMetRS inhib 6.7 | Tb MetRS conf 21 | Jurkat cytotox inactive | TbMetRS FP orth inactive
O=C(CCS(=O)(=O)c1ccccc1Cl)NC1CCCCCC1	none
Cc1cc(=O)c2cc(Br)ccc2[nH]1	TbMetRS inhib 6.0 | Tb MetRS conf 7.5 | Jurkat cytotox inactive | TbMetRS FP orth inactive
COc1cc(C(=O)NCC(=O)OCCN2C(=O)c3ccccc3C2=O)cc(OC)c1OC	none
Cc1ccccc1Nc1nc(N)[nH]c(=O)c1N=O	none (no result: PKA-R1A act, PKA-R2B activ)
CCOC(=O)C(/C=C(\C#N)C(=O)OCC)=C(/N)N1CCN(c2ccc(OC)cc2)CC1	TbMetRS inhib 22 | Tb MetRS conf 43 | Jurkat cytotox inactive | TbMetRS FP orth inactive
CN(CC(=O)Nc1ccc(Cl)cc1)C(=O)CCC1CCCC1	TbMetRS inhib 6.7 | Tb MetRS conf 52 | Jurkat cytotox inactive | TbMetRS FP orth 20
CC(C)Oc1ccc(S(=O)(=O)N2CCOCC2)cc1NC(=O)Cc1c(F)cccc1Cl	none
O=C(C/C=N\OCc1ccc([N+](=O)[O-])cc1)Nc1ccccc1	TbMetRS inhib 13 | Tb MetRS conf 31 | Jurkat cytotox inactive | TbMetRS FP orth inactive
O=C(Nc1nc(-c2ccccn2)cs1)c1cc2ccccc2o1	none
NS(=O)(=O)c1ccc(CCNC(=O)C(=O)c2c[nH]c3ccccc23)cc1	TbMetRS inhib 11.6 | Tb MetRS conf 25.6 | Jurkat cytotox inactive | TbMetRS FP orth inactive
O=C(O)CCc1ccc(-c2ccc(Br)cc2)n1-c1ccc(O)cc1	TbMetRS inhib 5.7 | Tb MetRS conf 16 | Jurkat cytotox inactive | TbMetRS FP orth inactive
O=C1CC(SCc2nc3ccccc3[nH]2)C(=O)N1c1cccc(F)c1 (stereo unspecified)	TbMetRS inhib 26 | Tb MetRS conf 23 | Jurkat cytotox 17 | TbMetRS FP orth inactive
CCC(=O)Nc1ccc(F)c(Cl)c1	none
C[C@H](CO)N1C[C@H](C)[C@@H](CN(C)Cc2ccccc2)Oc2c(NC(=O)c3ccncc3)cccc2C1=O	none
COc1ccc2[nH]c(=O)c(CN(Cc3cccnc3)C(=O)Nc3ccccc3)cc2c1	none
O=C(Nc1ccc(F)cc1)/C(=C1/CCCCCN1)[N+](=O)[O-]	none
O=C(CCl)N(C1CCCC1)C1CCS(=O)(=O)C1 (stereo unspecified)	none
CCO[C@@H]1OC(C(=O)NCc2nc3ccccc3[nH]2)=C[C@H](c2csc3ccccc23)[C@H]1CCCO	TbMetRS inhib 86.3 | Tb MetRS conf 93.3 | Jurkat cytotox inactive | TbMetRS FP orth 97.1
O=C(NCc1cc(Cl)cc(Cl)c1)c1csc(COCCO)n1	TbMetRS inhib 43 (no result: PKA-R1A act, PKA-R2B activ) | Tb MetRS conf 66 | Jurkat cytotox inactive | TbMetRS FP orth 44
CCN(CC(=O)Nc1c(F)cccc1F)C(=O)C1(c2ccccc2)CC1	none
CCO[C@H]1OC(C(=O)NCc2nc3ccccc3[nH]2)=C[C@@H](c2csc3ccccc23)[C@@H]1CCCO	TbMetRS inhib 7.6 | Tb MetRS conf 38.4 | Jurkat cytotox inactive | TbMetRS FP orth inactive
Cc1cc(C(=O)CN2C(=O)C(=O)N(Cc3ccccc3)C2=O)c(C)n1CC1COc2ccccc2O1 (stereo unspecified)	none
O=C(Nc1nc2ccccc2[nH]1)c1cccc(Cl)c1	none
O=C(NCc1ccccc1Cl)c1csc([C@@H]2C[C@H](O)[C@@H](CO)O2)n1	none (no result: PKA-R1A act, PKA-R2B activ)
CC(C)C(=O)Nc1ccc(S(=O)(=O)Nc2ccccn2)cc1	none
O=C(NCCc1nc2ccccc2[nH]1)/C(=C/c1ccc2c(c1)OCO2)NC(=O)c1ccccc1	TbMetRS inhib 6.4 | Tb MetRS conf 9.6 | Jurkat cytotox inactive | TbMetRS FP orth inactive
O=C1CCC(=O)N1OCCCOc1ccc(Br)cc1Cl	TbMetRS inhib 7.0 | Tb MetRS conf 15 | Jurkat cytotox inactive | TbMetRS FP orth 33
CC(NC(=O)c1cccc2c1Oc1ccccc1S2)C(=O)O (stereo unspecified)	TbMetRS inhib 8.7 (no result: PKA-R1A act, PKA-R2B activ) | Tb MetRS conf 11.4 | Jurkat cytotox inactive | TbMetRS FP orth inactive
CCCNC(=O)c1ccc2c(=O)c(O)c(-c3ccc(OC)cc3)[nH]c2c1	none
Cc1ccc(Nc2nc3ccccc3[nH]2)nc1	TbMetRS inhib 8.1 | Tb MetRS conf 26 | Jurkat cytotox inactive | TbMetRS FP orth inactive
COc1ccc(COC(=O)c2cccc(S(=O)(=O)N3CCN(C(C)=O)CC3)c2)cc1F	none
C/C(CC(=O)Nc1cccc(Br)c1)=N\NC(=O)c1ccc(O)cc1O	TbMetRS inhib 27.0 | Tb MetRS conf 98.4 | Jurkat cytotox inactive | TbMetRS FP orth 80.2
CCO[C@@H]1OC(C(=O)NCc2nc3ccccc3[nH]2)=C[C@H](c2ccccc2)[C@H]1CCCO	TbMetRS inhib 8.6 | Tb MetRS conf 38.4 | Jurkat cytotox inactive | TbMetRS FP orth 19.6
O=[N+]([O-])c1ccc(N2CCN(c3ccccc3O)CC2)c(Cl)c1	TbMetRS inhib 7.0 | Tb MetRS conf 12 | Jurkat cytotox 18 | TbMetRS FP orth inactive
Cc1ccc(NC(=O)Cn2c(CCC(=O)O)ccc2-c2ccc(Cl)cc2)cc1	TbMetRS inhib 10 | Tb MetRS conf 34 | Jurkat cytotox inactive | TbMetRS FP orth 17
Cc1cccc(-c2noc(CCCC(=O)NC3CCCCC3)n2)c1	none
O=c1cc(-c2ccc(O)cc2)oc2c1ccc1ccccc12	none
Cc1ccc(CN2CCC(C(=O)Nc3ccc(Oc4cccnc4)cc3)CC2)cc1	none
NC(=O)CSc1nnc(Cc2csc(Nc3ccccc3)n2)n1Cc1ccccc1	TbMetRS inhib 9.0 | Tb MetRS conf 16.0 | Jurkat cytotox inactive | TbMetRS FP orth inactive
Cc1cc(SCC(=O)N/N=C/c2ccc(O)c(O)c2)c(C)cc1Br	Cardio protect 54, TbMetRS inhib 41 | Tb MetRS conf 82 | Jurkat cytotox 15 | TbMetRS FP orth 56
Cc1ccc(C(=O)N(CC(=O)Nc2ccc(Cl)c(Cl)c2)Cc2ccco2)cc1	none
C=CCNc1ncnc2c1[nH]c1ccc(C)cc12	TbMetRS inhib 11 | Tb MetRS conf 22 | Jurkat cytotox inactive | TbMetRS FP orth inactive
Cc1cc(Cl)ccc1OCc1cn2cccnc2n1	TbMetRS inhib 11 | Tb MetRS conf 21 | Jurkat cytotox inactive | TbMetRS FP orth inactive
CCN(CC)c1ncnc2c1[nH]c1ccccc12	none
S=C1Cc2ccccc2N1	none
